According to ChEMBL document CHEMBL4651341, “The discovery of a novel series of compounds with single-dose efficacy against juvenile and adult Schistosoma species” (PLoS Negl Trop Dis, 2021):

Tests used:
Schistosoma mansoni [1] = experiment: Concentration required to kill 50% of 21 day old worms 5 days after drug treatment.; type: functional, organism-based; conditions: Puerto Rican, 120 h
Outline: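 Juvenile S. mansoni (Puerto Rican strain) were perfused from CD1 mice 3 weeks post-infection and washed. They were cultured 6–8 per well in 200 µL DMEM with 2 mM glutamine, penicillin/streptomycin and 10% FCS at 37 °C, 5% CO2. Viability of individual worms was scored on day 5 after dosing (120 h).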

[2] = Concentration required to kill 50% HepG2 cells as detected by MTT staining; type: toxicity, cell-based; conditions: homo sapiens, read-out: TC50 (the source's name)
[3] = Mean plasma concentration at 4h in Swiss albino male mice at […] per compound (administered orally in a mixture of 5 compounds to 3 mice) assessed by LCMS/MS.; type: ADME, organism-based; conditions: mouse, po
[4] = Mean time to peak plasma concentration in Swiss albino male mice at […] per compound (administered orally in a mixture of 5 compounds to 3 mice) assessed by LCMS/MS.; type: ADME, organism-based; conditions: mouse, po
Schistosoma mansoni [5] = experiment: Concentration required to kill 50% of 42 day old worms 5 days after drug treatment.; type: functional, organism-based; conditions: Puerto Rican, 120 h
Outline: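 Adult S. mansoni were perfused from CD1 mice 6 weeks post-infection and washed. They were cultured 3 pairs per well in 1 mL DMEM with 2 mM glutamine, penicillin/streptomycin and 10% FCS […] at 37 °C, 5% CO2. Viability of individual worms was scored on day 5 (120 h).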

[6] = Mean oral bioavailability in Swiss albino male mice at […] per compound (administered in a mixture of 5 compounds to 3 mice) assessed by LCMS/MS.; also: dose 2.5 mg/kg; type: ADME, organism-based; conditions: male, Swiss albino, mouse, in vivo, read-out: Bioavailability
[7] = Mean AUC inf in Swiss albino male mice at 1 mg/kg per compound (administered iv in a mixture of 5 compounds to 3 mice) assessed by LCMS/MS.; type: ADME, organism-based; conditions: male, Swiss albino, mouse, in vivo
Outline: (§1)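 Male Swiss albino mice (~30 g), 3 per experiment, mostly dosed as mixtures of 5 compounds iv via the lateral tail vein. Vehicle: 10% DMSO/90% 50 mM Na2HPO4 with 0.5% Tween-80. Blood sampled at 5, 15, 30 min and 1, 2, 4, 8, 24 h. Plasma stored at −20 °C and quantified by LC-MS after acetonitrile precipitation.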

[8] = Mean observed clearance in Swiss albino male mice at 1 mg/kg per compound (administered iv in a mixture of 5 compounds to 3 mice) assessed by LCMS/MS.; type: ADME, organism-based; conditions: male, Swiss albino, mouse, in vivo, read-out: Clearance (converted); outline: as §1

Structure (SMILES)	EC50 (Schistosoma mansoni [1]) [µM]	also measured
CS(=O)(=O)c1ccc(-c2cnc3ccc(-c4cccc(S(C)(=O)=O)c4)nn23)cc1	24.9	CC50 [2]: 11.9 µM
Cn1cc(-c2cn3c(-c4ccc(O)cc4)cnc3cn2)cn1	> 25	–
CC(C)Oc1cccc(-c2cn3c(-c4ccc(F)cc4)cnc3cn2)c1	> 25	–
COc1ccc(-c2cnc3cnc(-c4ccc(C(C)C)cc4)cn23)cc1	> 25	–
OCCn1cc(-c2cn3c(-c4ccc(O)cc4)cnc3cn2)cn1	> 25	–
CC(=O)Nc1cccc(-c2cn3c(-c4ccc(O)cc4)cnc3cn2)c1	> 25	–
CC(C)c1nn2cnc(-c3ccc(F)c(C(F)(F)F)c3)cc2c1-c1ccc2[nH]ncc2c1F	–	concentration at 4 h [3]: 332 ng/mL; Tmax [4]: 2 h
CC(C)Oc1cccc(-c2cn3c(-c4ccc5[nH]ncc5c4F)c(C(F)(F)F)nc3cn2)c1	0.0264	EC50 (Schistosoma mansoni [5]): 0.0173 µM; CC50 [2]: 13.2 µM
Fc1ccc(-c2cn3c(-c4ccc5[nH]ncc5c4F)c(C4CC4)nc3cn2)cc1C(F)(F)C(F)(F)F	0.0368	EC50 (Schistosoma mansoni [5]): 0.0232 µM
Cn1ccc(-c2cn3c(-c4ccc(O)cc4)cnc3cn2)n1	> 25	–
Oc1ccc(-c2cnc3cnc(-c4cnn(C5CCCC5)c4)cn23)cc1	> 25	–
CS(=O)(=O)Nc1cccc(-c2cn3c(-c4ccc(O)cc4)cnc3cn2)c1	> 25	–
Oc1ccc(-c2cnc3cnc(C4=COCCC4)cn23)cc1	> 25	bioavailability [6]: 0.01%; AUC(0-inf) [7]: 52.2 ng·h/mL; clearance [8]: 177 mL/min/kg; Tmax [4]: 0.01 h
Cc1nc2cnc(-c3ccc(F)c(S(F)(F)(F)(F)F)c3)cn2c1-c1ccc2[nH]ncc2c1F	0.077	EC50 (Schistosoma mansoni [5]): 0.0262 µM
Oc1ccc(-c2cnc3cnc(-c4cccc(-c5ccn[nH]5)c4)cn23)cc1	> 25	–
CC(C)c1cccc(-c2cn3c(-c4ccc(OC(F)(F)F)cc4)cnc3cn2)c1	> 25	–
Cn1ncc2c(-c3cn4c(-c5ccc(O)cc5)cnc4cn3)cccc21	19	–
Cn1cncc1-c1cn2c(-c3ccc(O)cc3)cnc2cn1	> 25	–
Cn1cccc(-c2cn3c(-c4ccc(O)cc4)cnc3cn2)c1=O	> 25	–
Cc1nc2cnc(-c3cccc(C(F)(F)F)c3)cn2c1-c1ccc(O)cc1	1.42	EC50 (Schistosoma mansoni [5]): < 0.615 µM
CC(C)c1cc(-c2cn3c(-c4ccc5[nH]ncc5c4F)c(C(F)(F)F)nc3cn2)ccn1	0.0917	EC50 (Schistosoma mansoni [5]): 0.037 µM; CC50 [2]: 9.53 µM
COc1cccc(-c2cnc3cnc(-c4cccc(OC(C)C)c4)cn23)c1	24.8	–
Oc1ccc(-c2cnc3cnc(-c4cnn(Cc5ccccc5)c4)cn23)cc1	> 25	–
CCOc1cccc(-c2cn3c(-c4ccc(O)cc4)cnc3cn2)c1F	15.6	–

Structure (SMILES)	EC50 (Schistosoma mansoni [1]) [µM]	also measured
Cn1ncc2cc(-c3cn4c(-c5ccc(O)cc5)cnc4cn3)ccc21	21.4	–
COc1cccc(-c2cn3c(-c4ccc(O)cc4)cnc3cn2)n1	> 25	–
Cn1nc(C(F)(F)F)cc1-c1cn2c(-c3ccc(O)cc3)cnc2cn1	> 25	–
CC(C)c1cc(-c2cn3c(-c4c(F)cc(O)cc4F)c(C4CC4)nc3cn2)ccc1F	0.00519	EC50 (Schistosoma mansoni [5]): 0.00448 µM
Cn1cc(-c2cn3c(-c4ccc(O)cc4)cnc3cn2)ccc1=O	> 25	–
CC(C)Cn1cc(-c2cn3c(-c4ccc(O)cc4)cnc3cn2)cn1	> 25	–
NC(=O)c1cccc(-c2cn3c(-c4ccc(O)cc4)cnc3cn2)c1	> 25	–
Oc1ccc(-c2cnc3cnc(-c4ccnc(C(F)(F)F)c4)cn23)cc1	> 25	–
CC(=O)c1ccc(F)c(-c2cn3c(-c4ccc(O)cc4)cnc3cn2)c1	> 25	–
COc1c(O)cccc1-c1c(C(C)C)nc2cnc(-c3cccc(C(F)(F)F)c3)cn12	1.32	EC50 (Schistosoma mansoni [5]): 1.76 µM
NC(=O)Cc1cccc(-c2cn3c(-c4ccc(O)cc4)cnc3cn2)c1	> 25	–
CN(C)C(=O)c1ccc(-c2cn3c(-c4ccc(O)cc4)cnc3cn2)cc1	> 25	–
CC(=O)c1cccc(-c2cn3c(-c4ccc(O)cc4)cnc3cn2)c1	> 25	–
Cn1ncc2cccc(-c3cn4c(-c5ccc(O)cc5)cnc4cn3)c21	> 25	–
CC(C)Oc1cccc(-c2cn3c(-c4cccc(C#N)c4)cnc3cn2)c1	> 25	–
Oc1ccc(-c2cnc3cnc(-c4cccc(C(F)(F)F)c4)cn23)c(Cl)c1	4.26	–
Oc1ccc(-c2cnc3cnc(-c4ccc5[nH]ncc5c4)cn23)cc1	> 25	–
CC(C)c1nc2cnc(-c3cccc(Br)c3)cn2c1-c1ccc2[nH]ncc2c1F	0.0266	EC50 (Schistosoma mansoni [5]): 0.036 µM
COc1ccc(C(C)C)cc1-c1cn2c(-c3ccc(O)cc3)cnc2cn1	6.06	–
Cn1nccc1-c1cn2c(-c3ccc(O)cc3)cnc2cn1	> 25	–
CC(=O)c1cccc(-c2cn3c(-c4ccc(O)cc4)cnc3cn2)c1F	> 25	–
COc1cc(-c2cn3c(-c4ccc(O)cc4)cnc3cn2)ccn1	> 25	–
Oc1ccc(-c2cnc3cnc(-c4cnc(-c5ccccc5)o4)cn23)cc1	> 25	–
Oc1ccc(-c2cnc3cnc(-c4cnn(CC5CC5)c4)cn23)cc1	> 25	–

Structure (SMILES)	EC50 (Schistosoma mansoni [1]) [µM]	also measured
CN(C)Cc1cccc(-c2cn3c(-c4ccc(O)cc4)cnc3cn2)c1	24.6	–
Fc1ccc(-c2cn3c(-c4ccc5[nH]ncc5c4F)c(C(F)(F)F)nc3cn2)cc1Br	0.0344	EC50 (Schistosoma mansoni [5]): 0.0479 µM
Cc1n[nH]c(C)c1-c1cn2c(-c3ccc(O)cc3)cnc2cn1	> 25	–
Oc1ccc(-c2cnc3cnc(-c4cccc(C(F)(F)F)c4F)cn23)cc1	> 25	–
Cc1c(-c2cn3c(-c4ccc(O)cc4)cnc3cn2)cnn1C	> 25	–
CC(C)c1ccccc1-c1cn2c(-c3ccc(O)cc3)cnc2cn1	16.6	–
CN(C)C(=O)c1cccc(-c2cn3c(-c4ccc(O)cc4)cnc3cn2)c1	> 25	–
Oc1ccc(-c2cnc3cnc(-c4ccc5cn[nH]c5c4)cn23)cc1	25	–
CC(C)c1nc2cnc(-c3ccc(F)c(C(F)(F)F)c3)cn2c1-c1c(F)ccc(O)c1F	0.32	EC50 (Schistosoma mansoni [5]): 0.455 µM
COc1cc(O)ccc1-c1c(C(C)C)nc2cnc(-c3cccc(C(F)(F)F)c3)cn12	1.05	EC50 (Schistosoma mansoni [5]): 0.918 µM
CCCOc1cc(-c2cn3c(-c4ccc(O)cc4)cnc3cn2)ccc1OC	25	–
COc1cc(-c2c(C)nc3cnc(-c4cccc(C(F)(F)F)c4)cn23)ccc1O	1.27	EC50 (Schistosoma mansoni [5]): < 0.64 µM
CC(C)c1cccc(-c2ccc3nnc(-c4ccc(O)cc4)n3c2)c1	> 25	–
CC(C)Oc1cccc(-c2cn3c(-c4ccc(O)cc4)cnc3cn2)c1	5.31	EC50 (Schistosoma mansoni [5]): 4.43 µM
COc1ccc(-c2nnc3ccc(-c4cccc(C(C)C)c4)cn23)cc1O	9.74	–
Oc1ccc(-c2cnc3cnc(C4=CCOCC4)cn23)cc1	> 25	–
OCCc1cccc(-c2cn3c(-c4ccc(O)cc4)cnc3cn2)c1	> 25	–
CN(C)S(=O)(=O)c1cccc(-c2cn3c(-c4ccc(O)cc4)cnc3cn2)c1	> 25	–
CS(=O)(=O)c1cncc(-c2cn3c(-c4ccc(O)cc4)cnc3cn2)c1	> 25	–
COc1cccc(-c2cnc3cnc(-c4cccc(OC(C)C)c4)cn23)n1	> 25	–
C#CCOc1cc(-c2cn3c(-c4ccc5[nH]ncc5c4F)c(C(F)(F)F)nc3cn2)ccc1F	0.021	EC50 (Schistosoma mansoni [5]): 0.0104 µM
Oc1cc(F)c(-c2c(CC(F)(F)F)nc3cnc(-c4ccc(F)c(C(F)(F)F)c4)cn23)c(F)c1	0.139	EC50 (Schistosoma mansoni [5]): 0.0793 µM
CC(C)c1nc2cnc(-c3ccc(F)c(C(F)(F)F)c3)cn2c1-c1ccc2[nH]cnc2c1F	0.658	EC50 (Schistosoma mansoni [5]): 0.904 µM
